Data published in ChEMBL document CHEMBL1212856, “Anti-Plasmodium activity of imidazolium and triazolium salts” (Bioorg Med Chem, 2010).

Experiments:
Plasmodium falciparum = assay: Antiplasmodial activity against Plasmodium falciparum 3D7 after 72 by LDH assay; format: functional, organism-based
Method in brief: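 Non-synchronous chloroquine-sensitive P. falciparum culture at 2% hematocrit and 2% parasitemia, in RPMI-10Pf with twofold serial compound dilutions from a 10 mg/mL DMSO stock. Incubated 72 h at 37 °C under 95% N₂, 3% CO₂, 2% O₂. Resuspended samples went into parasite-specific LDH mix, read at 595 nm after 1 h. IC50 by non-linear regression; mean ± standard error of four independent determinations.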

CHO = assay: Cytotoxicity against CHO cells after 48 hrs by MTT assay; format: cell-based; conditions: Cricetulus griseus
Method in brief: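 CHO cells in RPMI-1640 with 10% fetal calf serum, 25 mM HEPES and gentamicin, grown to 50% confluency before dosing. Dilution series made from a 10 mg/mL DMSO stock, with DMSO-alone controls. After 48 h the medium was replaced with […] for 30 min.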

SMILES | IC50 (Plasmodium falciparum) [µM] | IC50 (CHO) [µM]
Clc1ccc(Cn2cc[n+](Cc3ccc(Cl)cc3)c2)cc1 | 9 | 
c1ccc(Cn2cc[n+](Cc3ccccc3)c2)cc1 | 16 | 
O=C(Cn1cncn1)c1ccccc1 | 894 | 334
COc1ccc(Cn2cc[n+](Cc3ccc(OC)cc3)c2)cc1 | 5 | 30.6
C[n+]1cn(CC(=O)CCc2ccccc2)nc1-c1ccccc1 | 3.4 | 237
c1nc[nH]n1 [1,2,4-TRIAZOLE] | 2900 | 1270
Fc1c(F)c(F)c(-n2c[n+]3c(n2)CCC3)c(F)c1F | 89 | 303
O=[N+]([O-])c1ccc(Cn2cc[n+](Cc3ccc([N+](=O)[O-])cc3)c2)cc1 | 9 | 
O=C(Cn1c[n+](Cc2ccccc2)cn1)c1ccccc1 | 73 | 261
Fc1ccc(Cn2cc[n+](Cc3ccc(F)cc3)c2)cc1 | 17 | 56
O=C(Cn1c[n+](CC(=O)c2ccc(Br)cc2)cn1)c1ccc(Br)cc1 | 10.9 | 20.9
c1c[nH]cn1 [IMIDAZOLE] | 368 | 3680
C[n+]1c(-c2ccccc2)nn(Cc2ccccc2)c1-c1ccccc1 | 7.8 | 87
CSc1nn(-c2ccccc2)c[n+]1-c1ccccc1 | 69 | 224
c1ccc(Cn2c[n+](Cc3ccccc3)cn2)cc1 | 100 | 74

Now those with a lower IC50 (Plasmodium falciparum), led by results:

IC50 (Plasmodium falciparum) [µM] | SMILES | IC50 (CHO) [µM]
0.35 | Ic1ccc(Cn2cc[n+](Cc3ccc(I)cc3)c2)cc1 | 33
0.5 | O=C(Cn1cc[n+](CC(=O)c2ccc(Cc3ccccc3)cc2)c1)c1ccc(Cc2ccccc2)cc1 | 4.3
0.73 | Brc1ccc(Cn2cc[n+](Cc3ccc4ccccc4c3)c2)cc1 | 27
3.3 | Clc1cccc(Cn2cc[n+](Cc3cccc(Cl)c3)c2)c1 | 
0.1 | C[n+]1c(-c2ccccc2)nn(CC(=O)CCc2ccccc2)c1-c1ccccc1 | 143
2.6 | O=C(Cn1cc[n+](CC(=O)c2ccc(Cl)cc2)c1)c1ccc(Cl)cc1 | 53
3.1 | CSc1nn(-c2ccccc2)c(C)[n+]1-c1ccccc1 | 307
2.9 | Brc1ccc(C[n+]2ccn(Cc3ccccc3)c2)cc1 | 
1.4 | Brc1ccccc1Cn1cc[n+](Cc2ccccc2Br)c1 | 
1.68 | C[n+]1c(-c2ccccc2)nn(Cc2ccc(Br)cc2)c1-c1ccccc1 | 33
0.9 | c1ccc(Cn2cc[n+](Cc3ccc4ccccc4c3)c2)cc1 | 
2 | Clc1ccccc1Cn1cc[n+](Cc2ccccc2Cl)c1 | 
0.9 | c1ccc2cc(Cn3cc[n+](Cc4ccc5ccccc5c4)c3)ccc2c1 | 27
1.05 | Brc1cccc(Cn2cc[n+](Cc3cccc(Br)c3)c2)c1 | 
0.7 | Brc1ccc(Cn2cc[n+](Cc3ccc(Br)cc3)c2)cc1 | 172
